By MIC is commonly meant the smallest concentration in the dilution series that meets the test's criterion for growth inhibition.

Values after ≈ are worked out from the molar mass of the structure shown.

In data set [1] the test system is Aspergillus niger. Briefly: Antifungal activity against Aspergillus niger ATCC 16404 after 48 hrs by broth microdilution method. In kind it is functional. The note with it: ATCC 16404, 48 h. The gist of the method:
(§1)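 Susceptibility of filamentous fungi (molds) by broth microdilution per NCCLS M38-A in 96-well microplates. The MIC is read as the lowest inhibitory concentration. It is given as one number when replicate data fully agreed.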
Background: Dilution methods test growth across graded concentrations, often in twofold steps.

Data set [2] has as its system Vanrija humicola. Description: Antifungal activity against Cryptococcus humicolus ATCC 9949 after 48 hrs by broth microdilution method. The format is functional. Particulars: ATCC 9949, 48 h. In a few lines: (§2)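 Yeast susceptibility by broth microdilution per NCCLS M27-A in 96-well plates. MIC is the lowest concentration inhibiting growth. Where repeat runs fully coincided, a single value is reported.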

In data set [3] the test system is Candida albicans. Briefly: Antifungal activity against Candida albicans ATCC 14053 after 48 hrs by broth microdilution method. In kind it is functional. Particulars: ATCC 14053, 48 h. The gist of the method:
as §2

The subject of data set [4] is Fusarium oxysporum. Briefly: Antifungal activity against Fusarium oxysporum VKM F-140 after 48 hrs by broth microdilution method. In kind it is functional. In a few lines:
as §1

A short description of data set [5]: Toxicity against human erythrocytes assessed as hemolytic activity at 5 ug/ml. The format is cell-based, Erythrocyte. Particulars: read-out: Activity. The gist of the method:
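Lysis of erythrocytes in defibrinated human blood was measured under buffered conditions with compound at 5 µg/mL. Percent hemolysis is the mean of blood samples from two donors.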

Regarding `COC(=O)[C@H](CO)NC(=O)[C@H]1[C@@H]2C[C@@H](O[C@H]3O[C@@H](C)[C@H](O)[C@@H](N)[C@H]3O)/C=C/C=C/C=C/C=C/C=C/C=C/C=C/[C@H](C)[C@@H](O)[C@@H](C)[C@H](C)OC(=O)C[C@H](O)C[C@H](O)C[C@H](O)CC[C@@H](O)[C@H](O)C[C@](O)(C[C@@H]1O)O2`, the MIC worked out at 2 µg/mL (≈ 1.95 µM) in data set [1], 2 µg/mL (≈ 1.95 µM) in data set [2], 2 µg/mL (≈ 1.95 µM) in data set [3] and 4 µg/mL (≈ 3.9 µM) in data set [4]. Besides, the hemolysis at 5 ug/ml in data set [5] was 14%.

In the case of `CNC(=O)[C@H]1[C@@H]2C[C@@H](O[C@H]3O[C@@H](C)[C@H](O)[C@@H](N)[C@H]3O)/C=C/C=C/C=C/C=C/C=C/C=C/C=C/[C@H](C)[C@@H](O)[C@@H](C)[C@H](C)OC(=O)C[C@H](O)C[C@H](O)C[C@H](O)CC[C@@H](O)[C@H](O)C[C@](O)(C[C@@H]1O)O2`, the MIC was determined as 2 µg/mL (≈ 2.13 µM) in data set [1], 1 µg/mL (≈ 1.07 µM) in data set [2], 2 µg/mL (≈ 2.13 µM) in data set [3] and 8 µg/mL (≈ 8.54 µM) in data set [4]. In addition, in data set [5], the hemolysis at 5 ug/ml was 5%.

As for `C[C@@H]1[C@H](O)[C@@H](C)/C=C/C=C/C=C/C=C/C=C/C=C/C=C/[C@H](O[C@H]2O[C@@H](C)[C@H](O)[C@@H](N)[C@H]2O)C[C@@H]2O[C@](O)(C[C@@H](O)[C@H](O)CC[C@@H](O)C[C@@H](O)C[C@@H](O)CC(=O)O[C@H]1C)C[C@H](O)[C@H]2C(N)=O`, the minimal inhibitory concentration (MIC) came out at 4 µg/mL (≈ 4.33 µM) in data set [1], 2 µg/mL (≈ 2.17 µM) in data set [2], 2 µg/mL (≈ 2.17 µM) in data set [3] and 4 µg/mL (≈ 4.33 µM) in data set [4]. The hemolysis at 5 ug/ml in data set [5] is 8%.

For `COC(=O)C(CO)NC(=O)[C@H]1[C@@H]2C[C@@H](O[C@H]3O[C@@H](C)[C@H](O)[C@@H](N)[C@H]3O)/C=C/C=C/C=C/C=C/C=C/C=C/C=C/[C@H](C)[C@@H](O)[C@@H](C)[C@H](C)OC(=O)C[C@H](O)C[C@H](O)C[C@H](O)CC[C@@H](O)[C@H](O)C[C@](O)(C[C@@H]1O)O2` (stereo not given in full), the MIC came to 4 µg/mL (≈ 3.9 µM) in data set [1], 2 µg/mL (≈ 1.95 µM) in data set [2], 2 µg/mL (≈ 1.95 µM) in data set [3] and 4 µg/mL (≈ 3.9 µM) in data set [4]. The hemolysis at 5 ug/ml in data set [5] is 4%.

As for `C[C@@H]1[C@H](O)[C@@H](C)/C=C/C=C/C=C/C=C/C=C/C=C/C=C/[C@H](O[C@H]2O[C@@H](C)[C@H](O)[C@@H](N)[C@H]2O)C[C@@H]2O[C@](O)(C[C@@H](O)[C@H](O)CC[C@@H](O)C[C@@H](O)C[C@@H](O)CC(=O)O[C@H]1C)C[C@H](O)[C@H]2C(=O)N[C@H]1[C@H](O)[C@@H](O)[C@H](CO)O[C@H]1O`, the MIC was 2 µg/mL (≈ 1.84 µM) in data set [1], 1 µg/mL (≈ 0.921 µM) in data set [2], 1 µg/mL (≈ 0.921 µM) in data set [3] and 8 µg/mL (≈ 7.37 µM) in data set [4]. In data set [5], the hemolysis at 5 ug/ml is 3%.

As for `C[C@@H]1[C@H](O)[C@@H](C)/C=C/C=C/C=C/C=C/C=C/C=C/C=C/[C@H](O[C@H]2O[C@@H](C)[C@H](O)[C@@H](N)[C@H]2O)C[C@@H]2O[C@](O)(C[C@@H](O)[C@H](O)CC[C@@H](O)C[C@@H](O)C[C@@H](O)CC(=O)O[C@H]1C)C[C@H](O)[C@H]2C(=O)NCCO`, the MIC in data set [1] is 4 µg/mL (≈ 4.14 µM); in data set [2] it was 4 µg/mL (≈ 4.14 µM); in data set [3], 2 µg/mL (≈ 2.07 µM); in data set [4], 4 µg/mL (≈ 4.14 µM). The hemolysis at 5 ug/ml in data set [5] worked out at 3%.

`C[C@@H]1[C@H](O)[C@@H](C)/C=C/C=C/C=C/C=C/C=C/C=C/C=C/[C@H](O[C@H]2O[C@@H](C)[C@H](O)[C@@H](NCCCN)[C@H]2O)C[C@@H]2O[C@](O)(C[C@@H](O)[C@H](O)CC[C@@H](O)C[C@@H](O)C[C@@H](O)CC(=O)O[C@H]1C)C[C@H](O)[C@H]2C(=O)O`: the MIC in data set [1] amounted to 4 µg/mL (≈ 4.08 µM); in data set [2], 4 µg/mL (≈ 4.08 µM); in data set [3], 2 µg/mL (≈ 2.04 µM); in data set [4], 4 µg/mL (≈ 4.08 µM). The hemolysis at 5 ug/ml in data set [5] was determined as 45%.

For the origin of these results see ChEMBL document CHEMBL1139324, “Chemical modification and biological evaluation of new semisynthetic derivatives of 28,29-Didehydronystatin A1 (S44HP), a genetically engineered antifungal polyene macrolide antibiotic” (J Med Chem, 2009).
